mABHD4 FP: inhibitors of mouse ABHD4. Q8VD66. purified mABHD4, FP-Rh probe fluorescence polarization. inhibition, % at 8.92 µM. 370,000 compounds, 0.54% hits;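 active = inhibition exceeding the mean over every tested compound plus 3 SD, cut at about 30% in these data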;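 note: 0% = plate median of compound wells and 100% = S159A mutant with DMSO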
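system = mouse ABHD4 enzyme, wild type | medium = HEPES pH 7.0, NaCl, Pluronic buffer | also added = FP-Rh probe | incubation = Enzyme–compound pre-incubation 45 min, then probe 60 min, both 25 °C | technique = fluorescence polarization, excitation 525 nm, emission 598 nm, BODIPY TMR filters | controls = S159A mutant high control, sample median low control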
SIAE primary: blocks human sialic acid acetylesterase; Q9HAT2; SIAE FP-Rh probe binding, fluorescence polarization; inhibition, % at 9.66 µM; 370,000 compounds, 0.69% hits;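 active = inhibition above a cutoff: mean of compounds within the control limits plus 3 SD of those, cut at about 17% in these data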;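 note: 0% = plate median of compound wells and 100% = probe without SIAE protein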
PRMT1 inh: PRMT1 (human) inhibition, primary screen; recombinant PRMT1, activity-based probe fluorescence polarization; 370,000 compounds, 1.3% hits; Q99873; inhibition, % at 2.79 µM;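 active = inhibition above about 21% made by adding two undisclosed values, limit read from the data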
Target sequence (Q99873 whole entry, looked up): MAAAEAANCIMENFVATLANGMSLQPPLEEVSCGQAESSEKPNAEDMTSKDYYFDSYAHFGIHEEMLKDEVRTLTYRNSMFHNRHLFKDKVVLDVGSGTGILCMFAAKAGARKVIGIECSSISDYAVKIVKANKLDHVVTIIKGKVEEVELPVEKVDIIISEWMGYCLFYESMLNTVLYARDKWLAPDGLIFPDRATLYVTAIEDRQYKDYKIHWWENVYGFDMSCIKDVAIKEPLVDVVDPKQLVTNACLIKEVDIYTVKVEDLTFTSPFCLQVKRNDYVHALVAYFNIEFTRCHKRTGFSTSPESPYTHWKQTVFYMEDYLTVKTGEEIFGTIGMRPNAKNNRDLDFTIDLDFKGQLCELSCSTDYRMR
HTRA1 inh: inhibitors of human serine peptidase HTRA1. 340,000 compounds, 0.5% hits. Q92743. inhibition, % at 5.96 µM. recombinant HTRA1, FP-rhodamine activity-based probe, fluorescence polarization; in the data active = inhibition above about 36%;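 note: 0% = enzyme with DMSO and 100% = wells lacking enzyme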
TCR-CD3 inh: inhibitors of human TCR-CD3 interaction; AID 651800; TAMRA-labeled TCR probe fluorescence, biochemical; inhibition, % at 9.4 µM; 360,000 compounds, 0.37% hits; in the data active = inhibition above about 19%;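 note: recombinant mutant TCR 2C K166C tagged with TAMRA read by polarization; 0% = receptor in buffer alone and 100% = receptor with positive control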
SIAE confirm: confirmation of human SIAE inhibitors; shares compounds with SIAE primary; SIAE FP-Rh activity-based probe, fluorescence polarization; inhibition, % at 9.66 µM; 2,300 compounds, 13% hits;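 active = mean inhibition of the replicates above the hit cutoff set in the primary screen, cut at about 17% in these data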;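 note: 0% = SIAE with DMSO and probe and 100% = probe without SIAE; inhibitors lower polarization as more probe stays unbound to SIAE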
Starred values were filed as active, the others as inactive; x = no result given. Rows were chosen to be rich in hits. Some 2.7% of all compounds tested hit in one or more screens of this group.

SMILES	mABHD4 FP	SIAE primary	PRMT1 inh	HTRA1 inh	TCR-CD3 inh	SIAE confirm
Nc1cc(N)nc(SCc2ccccc2Cl)n1	0	7	-2	-3	-2	x
S=C(Nc1ccc(Cl)c(Cl)c1)Nc1nnc(-c2ccncc2)s1	-11	-1	-1	x	x	x
COc1cc(/C=N/Nc2ccccc2[N+](=O)[O-])ccc1OC(=O)c1ccccc1F	1	4	0	3	-6	x
COc1ccccc1CCNC(=O)c1c(N)[nH]c(C(=O)c2ccccc2)c1-c1ccc(Br)cc1	7	18*	-5	x	6	2
COc1cc(CNc2cc(C)ccc2C)cc(OC)c1OC	-5	24*	0	3	2	0
Cc1c(C(=O)Nc2ccccc2)c2ccc(C(F)(F)F)cc2n1O	-5	25*	-1	x	4	29*
CC1CC1C(=O)N1CCC(Oc2cccnc2)CC1 (stereo not given)	1	0	-4	x	x	x
N#C/C(=C\c1cccnc1)C(=O)Nc1ccccc1	-4	2	3	0	4	x
CC(C)(C)OC(=O)N1CCN(C(=O)Nc2ccc3c(c2)OCCO3)CC1	-2	18*	-3	2	-5	1
Cc1ccc(S(=O)(=O)Cc2ccc(C(=O)NCc3cccs3)o2)cc1	-1	69*	-1	5	-2	-11
Cc1ccc(-n2c(SCc3cc(=O)n4ccsc4n3)nnc2-c2cccnc2)c(C)c1	0	17*	-2	8	6	-3
Cc1cc(C)cc(N2C(=O)CC(Cn3nc(C)cc3C)C2=O)c1 (stereo not given)	2	1	-2	x	6	x
CC(Sc1nnc(COc2ccc(Cl)cc2)o1)C(=O)Nc1ccc(N2CCOCC2)cc1 (stereo not given)	1	4	-3	1	-2	x
O=C(CN1CCN(c2ccccc2O)CC1)NC(c1ccccc1)c1ccccc1	-7	18*	0	-8	-1	4
C/C=C/c1ccc(O)c(OC)c1	-6	11	-3	4	1	x
CSc1ccc(/C=C/C(=O)c2ccc(NC(=O)Cc3ccccc3)cc2)cc1	-11	31*	0	-54	51*	45*
Nc1cccc(S(=O)(=O)N2CCCN(S(=O)(=O)c3ccc4c(c3)OCCO4)CC2)c1	-2	4	0	x	x	x
COCCNC(=O)c1cccc(OC2CCN(Cc3ccc(F)c(OC)c3)CC2)c1	-2	1	-4	0	2	x
CC12CCC3C(=CCc4cc(O)ccc43)C1CC(=NO)C2O (stereo not given)	2	-8	0	2	-1	x
O=C(Nc1ccc(N2CCOCC2)cc1)c1ccc2nc(-c3ccco3)c(-c3ccco3)nc2c1	12	-6	2	0	0	x
O=[N+]([O-])c1cc(Cc2ccccc2)cc(C=Nc2ccc(N3CCOCC3)cc2)c1O	x	x	x	29	x	x
COC(=O)c1ccc2nc(-c3ccccc3)c(Cc3ccccc3)n2c1	0	2	2	x	12	x
CC(C)(C)S(=O)N1C[C@@H]2CC(=O)C=C2[C@H]1CCO (stereo not given in full)	5	3	4	x	-10	x
CC(/C=C1\SC(=S)N(CCC(=O)Nc2ccc(O)cc2)C1=O)=C\c1ccccc1	-59	-17	4	-24	2	x
Cc1ccc(C(=O)CCS(=O)(=O)c2ccc(Br)cc2)cc1	-4	1	5	-7	5	x
SMILES	mABHD4 FP	SIAE primary	PRMT1 inh	HTRA1 inh	TCR-CD3 inh	SIAE confirm
Cc1ccc(S(=O)(=O)N2CCC(C(=O)NCCCN3CCOCC3)CC2)cc1C	-1	18*	-4	4	-3	3
NC(=S)NNc1ccnc2cc(Cl)ccc12	14	20*	3	0	-9	2
O=C(CCNC(=O)c1ccco1)Nc1ccc(OC(F)F)c(Cl)c1	-4	41*	-4	-8	6	0
CC1(C)OC(=O)NC1c1ccccc1 (stereo not given)	1	5	2	4	-2	x
CCN(CC)S(=O)(=O)c1ccc(C(=O)NCCSc2c[nH]c3ccccc23)cc1	-8	19*	1	-11	-1	0
Brc1ccc2nc(-c3ccncc3)c(NC3CCCC3)n2c1	0	19*	4	5	0	2
Cc1nnsc1S(=O)c1ccc(Cl)cc1 (stereo not given)	1	3	3	-3	-4	x
Cc1nnc(SCC(=O)Nc2cc(Cl)ccc2Cl)n1CC1CCCO1 (stereo not given)	-1	-2	6	2	0	x
O=C(CSc1nc2ccccc2o1)N/N=C/c1ccccc1	7	6	4	16	4	x
CCN(CC)CCN1C(=O)C2C(C(=O)Nc3cc(C)cc(C)c3)C3C=CC2(O3)C1C(=O)NC1CCCCC1 (stereo not given)	-8	7	0	0	3	x
CCNC(=S)Nc1cc(C(=O)N2CCCC2)ccc1N1CCCC1	1	23*	-2	0	2	1
CCn1c(-c2ccccc2)csc1=Nc1ccc(O)cc1	-1	25*	4	11	-8	4
O=C(c1ccccc1)c1ccncc1	-5	28*	-4	12	-1	4
Cc1ccccc1NCCC(=O)Nc1ccc(Cl)cc1	2	0	4	2	2	x
COc1ccc(N=Nc2c(N)n[nH]c2N)cc1	-1	22*	-6	1	6	1
CCn1ccc(C(=O)NC2C(=O)N3C(C(=O)O)=C(C)CSC23)n1 (stereo not given)	-3	-2	7	3	7	x
CCc1nnc(NC(=O)CSc2nc3c([nH]c4ccccc43)c(=O)n2CCOC)s1	11	18*	-1	2	-6	-1
O=[N+]([O-])c1cccc(N/N=C/c2ccc(N3CCOCC3)cc2)c1	8	18*	6	26	-10	6
CCCCCCCCC(c1nc2ccccc2[nH]1)N1CCN=C1c1cc2ccccc2[nH]1 (stereo not given)	26	22*	-3	x	6	28*
COC(=O)C1=C(C)N(C)C(=NCc2ccc(OC)cc2)NC1c1cccc(F)c1 (stereo not given)	9	4	-3	x	16	x
COc1cccc(CNC(=O)[C@H]2CCCN2C(=O)[C@H]2CCCN2C(=O)N2CCCCC2)c1	3	6	2	x	1	x
Cc1c(C)n(CCc2ccccc2)c2ncnc(NCCCO)c12	-4	18*	1	-10	6	5

Screening data deposited in PubChem by The Scripps Research Institute Molecular Screening Center.
